Laboratory results as given in ChEMBL document CHEMBL4346702, “Development of CXCR4 modulators based on the lead compound RB-108” (Eur J Med Chem, 2019).
Values belong to the molecule of their own block, whether it stands above or below them. The source made the active and inactive calls. The calls are words filed in the database; no cut-off is given here.

Assays:
[1] = test system: Mus musculus; assay: Antiinflammatory activity in C57BL/6J mouse assessed as inhibition of carrageenan-induced paw edema at 10 mg/kg, ip daily dosed 30 mins after carrageenan challenge and measured 74 hrs carrageenan challenge and 2 hrs post last dose by caliper method relative to control; format: functional
How it was run: (§1)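 Female C57BL/6J mice, five per group; 50 μL λ-carrageenan (1% w/v in saline) injected subcutaneously into one hind paw, 50 μL saline into the other as non-inflamed control. Vehicle-only i.p. controls. Sacrifice 74 h after challenge and 2 h after last dose. Paw thickness measured palm to back with caliper. Edema = injected minus contralateral paw. Suppression % = treated versus control group.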

[2] = target: C-X-C chemokine receptor type 4 (Homo sapiens) (UniProt P61073); assay: Potency index, Ratio of EC for AMD3100 to EC for test compound for inhibition of biotinylated TN14003 binding to CXCR4 in human MDA-MB-231 cells preincubated for 10 mins followed by biotinylated-TN14003 addition measured after 30 mins by streptavidin-rhodamine staining based fluorescence microscopic analysis; format: cell-based
[3] = target: C-X-C chemokine receptor type 4 (Homo sapiens) (UniProt P61073); assay: Inhibition of CXCR4-mediated chemotaxis in human MDA-MB-231 cells assessed as reduction in CXCL12alpha-induced cell invasion at 100 nM incubated for 22 hrs by hematoxylin/eosin dye-based matrigel assay relative to control
How it was run: (§2)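 Matrigel invasion chamber with MDA-MB-231 cells. Compound (100 nM) added to cells before seeding in the top chamber; CXCL12α 200 ng/mL in the bottom chamber as chemoattractant, serum-free medium. Incubated 22 h. Non-invading cells swabbed off; invaded cells fixed in methanol and H&E stained, then counted. Inhibition relative to untreated invasion.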

[4] = target: C-X-C chemokine receptor type 4 (Homo sapiens) (UniProt P61073); assay: Competitive inhibition of biotinylated TN14003 binding to CXCR4 in human MDA-MB-231 cells preincubated for 10 mins followed by biotinylated-TN14003 addition measured after 30 mins by streptavidin-rhodamine staining based fluorescence microscopic analysis; format: cell-based
How it was run: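 MDA-MB-231 cells, 2 × 10⁴ per well, seeded two days ahead. Compound (1, 10, 100 or 1000 nM) added for 10 min at room temperature, then fixed in ice-cold 4% paraformaldehyde and rehydrated in PBS. Biotinylated TN14003 0.05 μg/mL for 30 min at RT, PBS washes, streptavidin-rhodamine (1:150) 30 min at RT. Read by fluorescence microscopy. EC = lowest concentration reducing rhodamine staining versus control.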

[5] = target: C-X-C chemokine receptor type 4 (Homo sapiens) (UniProt P61073); assay: Inhibition of CXCR4-mediated chemotaxis in human MDA-MB-231 cells assessed as reduction in CXCL12alpha-induced cell invasion incubated for 22 hrs by hematoxylin/eosin dye-based matrigel assay relative to control; conditions: concentration not given here; how it was run: as §2
[6] = test system: MDA-MB-231; assay: Cytotoxicity against human MDA-MB-231 cells at 100 uM incubated for 24 hrs by CellTiter-96AQ based MTT assay; format: cell-based; conditions: mda-mb-231, 24 h
How it was run: (§3)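 Cells seeded at 3000 per well and grown 24 h at 37 °C in CO₂. Treated with compound for 24 h at 37 °C, top concentration 100 μM. CellTiter 96AQ reagent added for 2 h more, then absorbance read at 490 nm.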

[7] = test system: Mus musculus; assay: Antiinflammatory activity in C57BL/6J mouse assessed as reduction of carrageenan-induced inflammation and tissue damage in paw by measuring edema volume and thickness at 10 mg/kg, ip daily dosed 30 mins after carrageenan challenge and measured 74 hrs carrageenan challenge and 2 hrs post last dose by H and E staining based histopathological analysis; format: functional, organism-based
[8] = Tmax in Sprague-Dawley rat at 10 mg/kg, ig measured for 5 min to 6 hrs by LC/MS/MS analysis; format: ADME, organism-based; conditions: in vivo, po
How it was run: (§4)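 Two male SD rats given 10 mg/kg intragastrically in 10% DMSO/90% PBS. Blood drawn at 5, 15, 30 min and 1, 2, 4, 6 h, centrifuged 4000 rpm for 5 min at 4 °C. Protein precipitation, then LC/MS/MS in SRM mode with internal standard. Parameters from noncompartmental analysis of plasma concentration-time data.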

[9] = test system: MCF-10A; assay: Cytotoxicity against human MCF10A cells at 100 uM incubated for 24 hrs by CellTiter-96AQ based MTT assay; format: cell-based; how it was run: as §3
[10] = Half life in Sprague-Dawley rat at 10 mg/kg, ig measured for 5 min to 6 hrs by LC/MS/MS analysis; format: ADME, organism-based; conditions: in vivo, po; how it was run: as §4
[11] = test system: Mus musculus; assay: Antiinflammatory activity against carrageenan-induced paw oedema in C57BL/6J mouse assessed as paw swollen thickness at 10 mg/kg, ip daily dosed 30 mins after carrageenan challenge and measured 74 hrs carrageenan challenge and 2 hrs post last dose by caliper method (reference value: 0.68 millimeter); format: functional; how it was run: as §1
[12] = test system: Mus musculus; assay: Antiinflammatory activity against carrageenan-induced paw oedema in C57BL/6J mouse assessed as hind paw thickness at 10 mg/kg, ip daily dosed 30 mins after carrageenan challenge and measured 74 hrs carrageenan challenge and 2 hrs post last dose by caliper method (reference value: 3.05 millimeter); format: functional; how it was run: as §1
[13] = test system: Mus musculus; assay: Antiinflammatory activity in C57BL/6J mouse assessed as reduction in carrageenan-induced accumulation of inflammatory cells in paw tissue at 10 mg/kg, ip daily dosed 30 mins after carrageenan challenge and measured 74 hrs carrageenan challenge and 2 hrs post last dose by H and E staining based histopathological analysis; format: functional, organism-based
[14] = test system: SK-BR-3; assay: Cytotoxicity against human SKBR3 cells at 100 uM incubated for 24 hrs by CellTiter-96AQ based MTT assay; format: cell-based; conditions: sk-br-3, 24 h; how it was run: as §3

C-X-C chemokine receptor type 4 (Homo sapiens), sequence (P61073 whole entry): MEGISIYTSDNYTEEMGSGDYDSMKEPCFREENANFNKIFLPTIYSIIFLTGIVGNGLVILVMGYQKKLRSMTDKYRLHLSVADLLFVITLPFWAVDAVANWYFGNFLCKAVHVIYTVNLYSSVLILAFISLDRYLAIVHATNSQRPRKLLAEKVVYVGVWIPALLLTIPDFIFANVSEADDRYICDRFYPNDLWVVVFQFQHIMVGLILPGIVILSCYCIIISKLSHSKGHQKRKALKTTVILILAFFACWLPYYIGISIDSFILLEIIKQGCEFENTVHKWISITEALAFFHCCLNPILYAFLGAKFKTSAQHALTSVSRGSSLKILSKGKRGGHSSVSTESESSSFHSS

Ratio [2]: 1000
EC [4]: 1 nM
SMILES: O=C(NCc1ccc(CNS(=O)(=O)c2ccc(CN3CCCC3)cc2)cc1)c1ccc(F)cc1
inhibition in vivo at 10 mg/kg [1]: 20%
inhibition [3]: 92%

Ratio [2]: 1000
EC [4]: 1 nM
SMILES: CCN(CC)Cc1ccc(S(=O)(=O)NCc2ccc(CNC(=O)c3ccc(F)cc3)cc2)cc1

EC [4]: 1000 nM
SMILES: O=C(NCc1ccc(CNS(=O)(=O)c2ccc([N+](=O)[O-])cc2)cc1)c1ccc(F)cc1

EC [4]: 100 nM
SMILES: Cc1ccccc1S(=O)(=O)NCc1ccc(CNC(=O)c2ccc(F)cc2)cc1

EC [4]: 1000 nM
SMILES: Cc1ccc(S(=O)(=O)NCc2ccc(CNC(=O)c3ccc(F)cn3)cc2)cc1

EC [4]: 100 nM
SMILES: O=C(NCc1ccc(CNS(=O)(=O)c2ccc(Cl)cc2)cc1)c1ccc(F)cc1

EC [4]: 1 nM
SMILES: O=C(NCc1ccc(CNS(=O)(=O)c2ccc(F)cc2)cc1)c1ccc(F)cc1

EC [4]: 10 nM
SMILES: O=C(NCc1ccc(CNS(=O)(=O)c2ccccc2F)cc1)c1ccc(F)cc1

EC [4]: > 1000 nM
SMILES: Cc1ccc(S(=O)(=O)NCc2ccc(CNC(=O)c3ccc(F)nc3)cc2)cc1

EC [4]: 1 nM
SMILES: O=C(NCc1ccc(CNS(=O)(=O)c2cccc(Cl)c2)cc1)c1ccc(F)cc1
inhibition in vivo at 10 mg/kg [1]: 20%
inhibition [3]: 95%

SMILES: Cc1ccc(S(=O)(=O)NCc2ccc(CNC(=O)c3ccc(F)cc3)cc2)cc1
inhibition in vivo at 10 mg/kg [1]: 30%
inhibition [5]: 65%

EC [4]: 1000 nM
SMILES: O=C(NCc1ccc(CNS(=O)(=O)c2ccccc2Cl)cc1)c1ccc(F)cc1

EC [4]: 1000 nM
SMILES: O=C(NCc1ccc(CNS(=O)(=O)c2cccc3ccccc23)cc1)c1ccc(F)cc1

EC [4]: 1 nM
SMILES: Cc1cccc(S(=O)(=O)NCc2ccc(CNC(=O)c3ccc(F)cc3)cc2)c1

Ratio [2]: 100
EC [4]: 10 nM
SMILES: O=C(NCc1ccc(CNS(=O)(=O)c2ccc(CN3CCOCC3)cc2)cc1)c1ccc(F)cc1
inhibition in vivo at 10 mg/kg [1]: 20%
inhibition [3]: 82%

EC [4]: 100 nM
SMILES: O=C(NCc1ccc(CNS(=O)(=O)c2cccc(C(F)(F)F)c2)cc1)c1ccc(F)cc1
inhibition in vivo at 10 mg/kg [1]: 20%
inhibition [3]: 93%

EC [4]: 100 nM
SMILES: O=C(NCc1ccc(CNS(=O)(=O)c2ccc(-c3ccc(F)cc3)cc2)cc1)c1ccc(F)cc1

EC [4]: 10 nM
SMILES: O=C(NCc1ccc(CNS(=O)(=O)c2ccc(F)c(F)c2)cc1)c1ccc(F)cc1

Tmax [8]: 0.25 h
t1/2 [10]: 4.77 h
EC [4]: 10 nM
SMILES: O=C(NCc1ccc(CNS(=O)(=O)c2ccc3c(c2)CCO3)cc1)c1ccc(F)cc1
Activity [6]: Non-Toxic
inhibition in vivo at 10 mg/kg [1]: 43%
inhibition [3]: 83%
inhibition [7]: Active
Activity [9]: Non-Toxic
Activity [11]: 0.21 mm
Activity [12]: 2.64 mm
inhibition [13]: Active
Activity [14]: Non-Toxic

EC [4]: 1000 nM
SMILES: O=C(NCc1ccc(CNS(=O)(=O)c2cccnc2)cc1)c1ccc(F)cc1

EC [4]: 1000 nM
SMILES: O=C(NCc1ccc(CNS(=O)(=O)c2cccc(F)c2)cc1)c1ccc(F)cc1
